Data on 39 compounds can be found in ChEMBL document CHEMBL4513216, “Probing the Open Global Health Chemical Diversity Library for Multistage-Active Starting Points for Next-Generation Antimalarials” (ACS Infect Dis, 2020).

SMILES strings stand for the structures.

This series in a line: Toxicity liver stage against HepG2, at 10uM. Format: cell-based. Set-up: test concentration 10 uM, cell line HepG2-A16-CD81EGFP. The settings on record: human, HepG2-A16-CD81EGFP cells; read-out: INHIBITION
The method, boiled down:
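Uninfected HepG2-A16-CD81EGFP cells, 3 × 10^3 per well, 1536-well, plated on prespotted compound at 10 μM final, parasite-free screening media added to match infected plates; puromycin 10 μM positive, DMSO 0.5% negative; run in parallel with 48 h PbLuc assay at 37 °C, 5% CO2; viability by CellTiter-Glo luminescence, normalized to controls.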

For the compound `O=C(NC1CCCN(CCCc2ccccc2)C1)c1ccncc1` (centres undefined), the cytotoxicity at 10 µM came to 0.524%.
In the case of `Cc1noc(C)c1CN1CCC2(CC1)CN(c1ccccn1)CCO2` it was -3%; in that of `COc1ccc(-c2noc(CN3CCOCC3C)n2)cc1OC` (centres undefined), -7.3%.
Turning to `CC(=O)N1CCN(C(=O)c2ccc3ccn(C)c3c2)CC1`, the cytotoxicity at 10 µM is -0.173%.
Then `CCNC(=O)C(C)NC(=O)c1cnc(-c2ccc(C)cc2C)s1` (centres undefined), with -18.7%; and `CS(=O)(=O)CCNCc1ccc(OCc2ccccn2)cc1`, with -128%.
Then `CC(C)c1nnc2n1CCN(Cc1nc(-c3ccoc3)no1)C2`, with -3.69%; and `Cc1n[nH]c(C)c1CC(=O)N1CC[C@@](C)(O)[C@H](Oc2ccccc2)C1`, with 2.85%; and `N#CC1C(=O)Nc2c(cnn2C2CCCC2)C12CCCCC2` (centres undefined), with 8.46%.
In the case of `Cc1nc(C)n(CC2CCCN(CCC(=O)NC3CCCCC3)C2)n1` (centres undefined) it was -3.39%; in that of `Cc1n[nH]c(C)c1CNC(=O)CSCc1ccccc1Cl`, -4.02%.
As to `COc1ccc(C2CCCN2C(=O)NCCn2ccnc2)cc1` (centres undefined), the cytotoxicity at 10 µM was -9.13%.
Take `Cc1ccc(CN(CCCN2CCOCC2)Cc2cncn2C)o1`: the cytotoxicity at 10 µM is -40.3%.
In the case of `Cc1cc(C)c(S(=O)(=O)Nc2ccccc2CC(F)(F)F)cc1C(=O)O` it was -1.47%; in that of `Cc1nc(CN2CCCC(CCc3c(F)cccc3F)C2)c[nH]1` (centres undefined), -21%; in that of `O=C(Cc1ccc2c(c1)OCCO2)NC1CCN(CC(F)F)CC1`, -9.86%.
Take `CN(C)c1cc(C(=O)N2CCCC(n3cccn3)C2)ccn1` (centres undefined): the cytotoxicity at 10 µM is -0.781%.
Then `CC(OCC(F)(F)F)C(=O)N1CCN(S(C)(=O)=O)CC1` (centres undefined), with -1.33%; and `CNC(=O)CCc1cc(C)nc(C2CCCN2)c1` (centres undefined), with -8.49%.
`CCn1ccnc1CN1CCCN(C(=O)c2cc[nH]n2)CC1`: the cytotoxicity at 10 µM was -8.04%.
Then `Cc1ccc(N2C[C@@H]3CN(C(=O)c4ccccc4)CCO[C@@H]3C2)nn1`, with -5.52%; and `CN(C)CC1COCCN1C(=O)c1ccccc1C(=O)c1ccccc1` (centres undefined), with 1.12%; and `Cn1ncc2c1NC(=O)CC2c1cc(Cl)ccc1F` (centres undefined), with 78.6%.
Then `CN1CCN(Cc2nnc(C3CCN(C(CO)CO)CC3)n2C)CC1`, with 2.52%.
In the case of `Cc1nc(C#N)c(N2CCC(c3nc(-c4ccc(F)cc4)no3)CC2)o1` it was 3.86%.
As for `Cc1nc(CCNC(=O)C2CC(=O)N(C(C)(C)C)C2)sc1C` (centres undefined), the cytotoxicity at 10 µM was -13.2%.
Then `CC1CCCN1C1CCN(C(=O)c2cccc(F)c2)CC1` (centres undefined), with 5.93%; and `O=C1CN(C(=O)CC2c3ccccc3CCc3ccccc32)CCN1`, with 9.98%; and `CCc1nc2n(n1)CCCC2NC(=O)Nc1ccc(F)cc1C#N` (centres undefined), with -0.802%.
In the case of `CCCn1nnnc1CN(c1ccc(N2CCOCC2)cc1)C(C)C` it was 6.8%; in that of `Clc1ccccc1C1(c2ccnc(-c3ccncc3)n2)CCNCC1`, -8.16%; in that of `CN(C)C(=O)CN1CCc2onc(-c3ccccc3F)c2C1`, 2.45%.
Then `CC1(c2ncc(CN3CCN(c4ccccn4)CC3)cn2)CCCCO1` (centres undefined), with 2.68%.
With `O=C(c1c[nH]c(=O)cn1)N1C[C@H]2CC[C@@H](C1)N(Cc1ccccc1)C2`, the cytotoxicity at 10 µM was -126%.
Then `Cc1nsc2ncc(C(=O)N3CCCC3c3cnn(C)c3)cc12` (centres undefined), with -1.8%; and `Cc1ccc(C(=O)N2CC3(CCCCC3)c3cc(C(=O)O)ccc32)cn1`, with 11.2%.
In the case of `CCN1CCN(C(=O)c2cnn(-c3ccccc3Cl)c2)CC1` it was -11.5%; in that of `CN1CCO[C@@H]2CN(S(=O)(=O)c3ccccc3)CC[C@@H]2C1`, -0.461%.
Then `COc1cccc(CC(C)NC(=O)NCc2ccn(C)c2)c1` (centres undefined), with 0.166%.
